Measured values reported in ChEMBL document CHEMBL1142303, “Imidazo[2,1-b]thiazole system: a scaffold endowing dihydropyridines with selective cardiodepressant activity” (J Med Chem, 2008).
Active and inactive are the calls of the source. No cut-off for these calls is given here.

Columns and labels:
Cavia porcellus [1] = organism: Cavia porcellus; experiment: Chronotropic activity at L type calcium channel in guinea pig right atrium assessed as decrease in spontaneous beating at 50 uM relative to control; assay type: tissue-based; design: scale not given: the % may be the effect or the level left; conditions: Cardiac atrium
Cavia porcellus [2] = organism: Cavia porcellus; experiment: Inotropic activity at L type calcium channel in guinea pig left atrium assessed as decrease in tension at 0.5 uM relative to control; assay type: tissue-based; design: scale not given: the % may be the effect or the level left; conditions: Cardiac atrium
Cavia porcellus [3] = organism: Cavia porcellus; experiment: Activity at L type calcium channel in K+ depolarized guinea pig aortic strip assessed as inhibition of calcium induced contraction at 100 uM; assay type: tissue-based; design: scale not given: the % may be the effect or the level left; conditions: Aorta
In short: (§1)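 Guinea-pig aortic strips depolarized with 80 mM K+. Drugs added cumulatively. Readout is percent inhibition of calcium-induced contraction, n = 5–6. Control versus treated values tested at each concentration by Student's t-test, P < 0.05.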

Cavia porcellus [4] = organism: Cavia porcellus; experiment: Chronotropic activity at L type calcium channel in guinea pig right atrium assessed as decrease in spontaneous beating at 10 uM relative to control; assay type: tissue-based; design: scale not given: the % may be the effect or the level left; conditions: Cardiac atrium
Cavia porcellus [5] = organism: Cavia porcellus; experiment: Activity at L type calcium channel in K+ depolarized guinea pig longitudinal smooth muscle assessed as inhibition of calcium induced contraction at 5 uM; design: scale not given: the % may be the effect or the level left
[6] = Activity at L type calcium channel in K+ depolarized guinea pig longitudinal smooth muscle assessed as inhibition of calcium induced contraction; design: species or system Cavia porcellus
[7] = Displacement of (+)-[5-methyl-3H][…] from L type calcium channel in guinea pig heart ventricles; design: species or system Cavia porcellus
In short: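 Guinea-pig ventricular membranes incubated with 0.5 nM (+)-[5-methyl-3H]PN200-110 and test compounds at 0.1–50 µM in a competitive radioligand assay. Ki and IC50 reported as mean ± S.E.M. Student's t-test, significance P < 0.001.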

[8] = Inotropic activity at L type calcium channel in guinea pig left atrium assessed as decrease in tension; assay type: tissue-based; conditions: Cavia porcellus, Cardiac atrium
In short: (§2)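 Guinea-pig atria: left atrium driven at 1 Hz for inotropy, spontaneously beating right atrium for chronotropy. Increasing cumulative doses, readout is percent decrease. EC50 (inotropic) and EC30 (chronotropic) by Litchfield–Wilcoxon probit analysis on log concentration–response curves, n = 6–7. Not calculated when the maximum effect was below 50%.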

Cavia porcellus [9] = organism: Cavia porcellus; experiment: Inotropic activity at L type calcium channel in guinea pig left atrium assessed as decrease in tension at 5 uM relative to control; assay type: tissue-based; design: scale not given: the % may be the effect or the level left; conditions: Cardiac atrium
Cavia porcellus [10] = organism: Cavia porcellus; experiment: Activity at L type calcium channel in K+ depolarized guinea pig aortic strip assessed as inhibition of calcium induced contraction at 5 uM; assay type: tissue-based; design: scale not given: the % may be the effect or the level left; conditions: Aorta; in short: as §1
Cavia porcellus [11] = organism: Cavia porcellus; experiment: Chronotropic activity at L type calcium channel in guinea pig right atrium assessed as decrease in spontaneous beating; assay type: tissue-based; conditions: Cardiac atrium; in short: as §2
Cavia porcellus [12] = organism: Cavia porcellus; experiment: Inotropic activity at L type calcium channel in guinea pig left atrium assessed as decrease in tension at 100 uM relative to control; assay type: tissue-based; design: scale not given: the % may be the effect or the level left; conditions: Cardiac atrium
[13] = (§3) Displacement of (+)-[5-methyl-3H][…] from L type calcium channel Cav1.2a in rabbit expressed in HEK293 cells; assay type: cell-based, Oryctolagus cuniculus
In short: (§4)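 Intact HEK-293 cells transfected with rabbit Cav1.2a (α1C-a) or Cav1.2b (α1C-b) plasmid, labelled with (+)-[5-methyl-3H]PN200-110. Nonspecific binding about 10–20% of total. IC50 is mean ± S.E.M. of three independent experiments.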

Cavia porcellus [14] = organism: Cavia porcellus; experiment: Activity at L type calcium channel in K+ depolarized guinea pig longitudinal smooth muscle assessed as inhibition of calcium induced contraction at 0.5 uM; design: scale not given: the % may be the effect or the level left
Cavia porcellus [15] = organism: Cavia porcellus; experiment: Chronotropic activity at L type calcium channel in guinea pig right atrium assessed as decrease in spontaneous beating at 5 uM relative to control; assay type: tissue-based; design: scale not given: the % may be the effect or the level left; conditions: Cardiac atrium
[16] = (§5) Displacement of (+)-[5-methyl-3H][…] from L type calcium channel Cav1.2b in rabbit expressed in HEK293 cells; assay type: cell-based, Oryctolagus cuniculus; in short: as §4
Cavia porcellus [17] = organism: Cavia porcellus; experiment: Activity at L type calcium channel in K+ depolarized guinea pig longitudinal smooth muscle assessed as inhibition of calcium induced contraction at 0.1 uM; design: scale not given: the % may be the effect or the level left
Cavia porcellus [18] = organism: Cavia porcellus; experiment: Activity at L type calcium channel in K+ depolarized guinea pig aortic strip assessed as inhibition of calcium induced contraction at 10 uM; assay type: tissue-based; design: scale not given: the % may be the effect or the level left; conditions: Aorta; in short: as §1
Cavia porcellus [19] = organism: Cavia porcellus; experiment: Chronotropic activity at L type calcium channel in guinea pig right atrium assessed as decrease in spontaneous beating at 1 uM relative to control; assay type: tissue-based; design: scale not given: the % may be the effect or the level left; conditions: Cardiac atrium
HEK293 [20] = experiment: as §3; assay type: cell-based; conditions: Oryctolagus cuniculus; in short: as §4
HEK293 [21] = experiment: as §5; assay type: cell-based; conditions: Oryctolagus cuniculus; in short: as §4
Cavia porcellus [22] = organism: Cavia porcellus; experiment: Inotropic activity at L type calcium channel in guinea pig left atrium assessed as decrease in tension at 10 uM relative to control; assay type: tissue-based; design: scale not given: the % may be the effect or the level left; conditions: Cardiac atrium
Heart [23] = experiment: Cardiovascular activity in perfused guinea pig heart assessed as change in maximal rate of rise in left ventricular pressure at 10 uM by ECG; assay type: functional, Cavia porcellus
In short: (§6)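 Perfused guinea-pig heart. Percentage change from basal value at the highest concentration tested, 10 µM. Parameters: +(dP/dt)max, heart rate, coronary perfusion pressure, PR interval and QT interval from ECG.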

Heart [24] = experiment: Cardiovascular activity in perfused guinea pig heart assessed as change in heart rate at 10 uM by ECG; assay type: functional, Cavia porcellus; in short: as §6
Heart [25] = experiment: Cardiovascular activity in perfused guinea pig heart assessed as change in ventricular repolarization time at 10 uM by ECG; assay type: functional, Cavia porcellus; in short: as §6
Cavia porcellus [26] = organism: Cavia porcellus; experiment: Activity at L type calcium channel in K+ depolarized guinea pig longitudinal smooth muscle assessed as inhibition of calcium induced contraction at 10 uM; design: scale not given: the % may be the effect or the level left
Heart [27] = experiment: Cardiovascular activity in perfused guinea pig heart assessed as change in coronary perfusion pressure at 10 uM by ECG; assay type: functional, Cavia porcellus; in short: as §6
Cavia porcellus [28] = organism: Cavia porcellus; experiment: Inotropic activity at L type calcium channel in guinea pig left atrium assessed as decrease in tension at 1 uM relative to control; assay type: tissue-based; design: scale not given: the % may be the effect or the level left; conditions: Cardiac atrium
Cavia porcellus [29] = organism: Cavia porcellus; experiment: Activity at L type calcium channel in K+ depolarized guinea pig aortic strip assessed as inhibition of calcium induced contraction at 50 uM; assay type: tissue-based; design: scale not given: the % may be the effect or the level left; conditions: Aorta; in short: as §1
Heart [30] = experiment: Cardiovascular activity in perfused guinea pig heart assessed as change in atrioventricular conduction time at 10 uM by ECG; assay type: functional, Cavia porcellus; in short: as §6
Heart [31] = experiment: Cardiovascular activity in perfused guinea pig heart assessed as change in coronary perfusion pressure at 1 uM by ECG; assay type: functional, Cavia porcellus
In short: (§7)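 Guinea-pig heart: values are % change from basal. Parameters are +(dP/dt)max, heart rate, coronary perfusion pressure, PR and QT intervals. Highest concentration tested 10 µM.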

Heart [32] = experiment: Cardiovascular activity in perfused guinea pig heart assessed as change in atrioventricular conduction time at 1 uM by ECG; assay type: functional, Cavia porcellus
Cavia porcellus [33] = organism: Cavia porcellus; experiment: Activity at L type calcium channel in K+ depolarized guinea pig aortic strip assessed as inhibition of calcium induced contraction at 1 uM; assay type: tissue-based; design: scale not given: the % may be the effect or the level left; conditions: Aorta
In short: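 Guinea-pig aortic strips depolarized with K+ (80 mM); % inhibition of Ca2+-induced contraction vs control. Drugs added cumulatively, compared with control at each concentration (Student's t-test, P<0.05). Mean ± S.E.M.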

Cavia porcellus [34] = organism: Cavia porcellus; experiment: Chronotropic activity at L type calcium channel in guinea pig right atrium assessed as decrease in spontaneous beating at 0.1 uM relative to control; assay type: tissue-based; design: scale not given: the % may be the effect or the level left; conditions: Cardiac atrium
In short: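 Spontaneously beating guinea-pig right atrium: % decrease in rate vs control. Drugs added cumulatively at increasing concentrations, compared with control at each concentration (Student's t-test, P<0.05). Mean ± S.E.M.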

Heart [35] = experiment: Cardiovascular activity in perfused guinea pig heart assessed as change in ventricular repolarization time at 10 nM by ECG; assay type: functional, Cavia porcellus; in short: as §7
Heart [36] = experiment: Cardiovascular activity in perfused guinea pig heart assessed as change in maximal rate of rise in left ventricular pressure at 10 nM by ECG; assay type: functional, Cavia porcellus; in short: as §7
Cavia porcellus [37] = organism: Cavia porcellus; experiment: Activity at L type calcium channel in K+ depolarized guinea pig longitudinal smooth muscle assessed as inhibition of calcium induced contraction at 5 nM; design: scale not given: the % may be the effect or the level left
Heart [38] = experiment: Cardiovascular activity in perfused guinea pig heart assessed as change in heart rate at 10 nM by ECG; assay type: functional, Cavia porcellus; in short: as §7

COC(=O)C1=C(C)NC(C)=C(C(=O)OC)C1c1c(C)nc2sc(C)cn12
Activity (Cavia porcellus [1]): 38% | Activity (Cavia porcellus [2]): 43% | Activity (Cavia porcellus [3]): 33%

COC(=O)C1=C(C)NC(C)=C(C(=O)OC)C1c1c(-c2ccccc2OC(F)(F)F)nc2sccn12
Activity (Cavia porcellus [4]): 47% | Activity (Cavia porcellus [5]): 81% | IC50 [6]: 1950 nM | Log Ki [7]: -6.8 | Activity (Cavia porcellus [3]): 47% | EC50 [8]: 75 nM | Activity (Cavia porcellus [9]): 67%

COC(=O)C1=C(C)NC(C)=C(C(=O)OC)C1c1c(-c2cc(OC)cc(OC)c2)nc2sccn12
Activity (Cavia porcellus [10]): 40% | EC30 (Cavia porcellus [11]): 860 nM | IC50 [6]: 55 nM | Log Ki [7]: -6.51 | Activity (Cavia porcellus [12]): 26% | IC50 [13]: 265 nM | Activity (Cavia porcellus [14]): 89% | Activity (Cavia porcellus [15]): 90% | IC50 [16]: 1.45 nM

COC(=O)C1=C(C)NC(C)=C(C(=O)OC)C1c1c(-c2cccc(OC)c2)nc2sccn12
EC30 (Cavia porcellus [11]): 550 nM | Activity (Cavia porcellus [17]): 51% | IC50 [6]: 83 nM | Activity (Cavia porcellus [12]): 90% | EC50 [8]: 1900 nM | Activity (Cavia porcellus [18]): 48% | Activity (Cavia porcellus [15]): 94%

COC(=O)C1=C(C)NC(C)=C(C(=O)OC)C1c1c(C(F)(F)F)nc2sccn12
Activity (Cavia porcellus [10]): 34% | EC30 (Cavia porcellus [11]): 570 nM | Activity (Cavia porcellus [19]): 54% | Log Ki [7]: -5.35 | Activity (HEK293 [20]): inactive | EC50 [8]: 71 nM | Activity (HEK293 [21]): inactive | Activity (Cavia porcellus [22]): 90%

COC(=O)C1=C(C)NC(C)=C(C(=O)OC)C1c1c(Cl)nc2sc(C)cn12
Activity (Heart [23]): -35% | Activity (Heart [24]): 6% | Activity (Heart [25]): -16% | Activity (Cavia porcellus [26]): 93% | Activity (Cavia porcellus [4]): 22% | Activity (Heart [27]): 14% | IC50 [6]: 2060 nM | Activity (Cavia porcellus [28]): 63% | Activity (Cavia porcellus [29]): 19% | Activity (Heart [30]): 61% | Log Ki [7]: < -5 | EC50 [8]: 56 nM

COC(=O)C1=C(C)NC(C)=C(C(=O)OC)C1c1ccccc1[N+](=O)[O-] [NIFEDIPINE]
EC30 (Cavia porcellus [11]): 25 nM | Activity (Heart [31]): -36% | Activity (Heart [32]): 66% | Activity (Cavia porcellus [33]): 82% | Activity (Cavia porcellus [34]): 85% | Activity (Heart [35]): 37% | Log Ki [7]: -8.83 | Activity (Heart [36]): -96% | IC50 [13]: 45 nM | Activity (Cavia porcellus [37]): 70% | Activity (Heart [38]): -60% | EC50 [8]: 260 nM | IC50 [16]: 3.6 nM | Activity (Cavia porcellus [22]): 97%
